Consider 17 molecules from ChEMBL document CHEMBL1153229, “The first synthetic agonists of FFA2: Discovery and SAR of phenylacetamides as allosteric modulators” (Bioorg Med Chem Lett, 2010).

The structures appear in SMILES notation. pIC50: −log10 of the molar value. A value given as a limit tells only on which side of the number the result lay.

The nature of data set [1]: Volume of distribution at steady state in Sprague-Dawley rat at 0.5 mg/kg, iv. The note with it: in vivo, read-out: Vdss. Details: dose 0.5 mg/kg, route intravenous. The data set is classed as ADME, organism-based. The essentials:
(§1)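 Male Sprague-Dawley rats dosed 0.5 mg/kg iv.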

The subject of data set [2] is Rattus norvegicus. In words: AUC in Sprague-Dawley rat at 0.5 mg/kg, iv. The arrangement: dose 0.5 mg/kg, route intravenous. The data set is classed as ADME, organism-based, Plasma. The following applies: in vivo. The essentials: as §1
Data set [3] in a line: Mean residence time in Sprague-Dawley rat at 0.5 mg/kg, iv. Type of data set: ADME, organism-based. The arrangement: dose 0.5 mg/kg, route intravenous. The following applies: in vivo. The essentials: as §1
Data set [4] addresses T1, Free fatty acid receptor 2 (Homo sapiens) (UniProt O15552).
T1 sequence (whole entry): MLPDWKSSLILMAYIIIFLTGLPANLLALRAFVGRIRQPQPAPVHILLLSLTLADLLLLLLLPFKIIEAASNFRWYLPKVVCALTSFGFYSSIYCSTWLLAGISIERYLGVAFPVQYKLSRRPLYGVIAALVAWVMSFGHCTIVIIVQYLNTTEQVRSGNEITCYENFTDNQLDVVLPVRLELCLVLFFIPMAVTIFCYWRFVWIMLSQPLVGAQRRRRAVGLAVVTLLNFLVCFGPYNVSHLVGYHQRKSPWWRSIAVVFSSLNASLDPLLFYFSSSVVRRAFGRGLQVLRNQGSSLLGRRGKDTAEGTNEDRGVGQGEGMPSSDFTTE
In words: Agonist activity at human FFA2 receptor expressed in CHO cells assessed as inhibition of forskolin-induced cAMP production relative to acetate. Type of data set: functional, cell-based. The essentials: (§2)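 Suspended cells, 10,000 per well, in Hank's balanced salt solution with 25 mM HEPES and 0.01% (w/v) BSA. Stimulated with forskolin (5 μM final) plus serially diluted test ligands, room temperature for 30 min. Antibody and lysis reagents then added, followed by overnight dark incubation with detection solution. Luminescence read (RLU). Efficacy expressed relative to acetate. Means of four experiments.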
In general terms: cAMP levels reflect the balance of adenylyl cyclase and phosphodiesterase activity.

Data set [5] deals with T2, Free fatty acid receptor 2 (Homo sapiens, UniProt O15552).
T2 sequence (O15552 whole entry): T1 sequence (whole entry)
Put plainly: Agonist activity at human FFA2 receptor expressed in CHO cells assessed as inhibition of forskolin-induced cAMP production. Type of data set: functional, cell-based. The essentials: as §2

For data set [6], the system named is Rattus norvegicus. Put plainly: Clearance in Sprague-Dawley rat at 0.5 mg/kg, iv. Type of data set: ADME, organism-based. Details: dose 0.5 mg/kg, route intravenous. The following applies: in vivo. In short, it runs like this: as §1
The target of data set [7] is T3, Free fatty acid receptor 2 (Mus musculus) (UniProt Q8VCK6).
T3 sequence (whole entry): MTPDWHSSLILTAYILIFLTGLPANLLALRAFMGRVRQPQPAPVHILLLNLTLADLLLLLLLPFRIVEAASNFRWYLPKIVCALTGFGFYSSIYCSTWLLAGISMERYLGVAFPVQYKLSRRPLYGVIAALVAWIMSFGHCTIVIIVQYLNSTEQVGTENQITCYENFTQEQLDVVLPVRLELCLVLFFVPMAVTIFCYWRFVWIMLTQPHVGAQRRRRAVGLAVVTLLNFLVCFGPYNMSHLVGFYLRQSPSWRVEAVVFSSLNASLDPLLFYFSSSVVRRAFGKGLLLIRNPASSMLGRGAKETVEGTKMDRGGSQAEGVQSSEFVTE
Put plainly: Agonist activity at mouse FFA2 receptor expressed in CHO cells assessed as inhibition of forskolin-induced cAMP production. The data set is classed as functional, cell-based. The essentials: as §2

Another data set has as its system 3T3-L1. Put plainly: Inhibition of lipolysis in mouse 3T3L1 cells. Type of data set: functional, cell-based. The essentials:
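Lipolysis measured in 3T3L1 adipocytes across a concentration range of test compound. Sensitivity to pertussis toxin treatment also examined. Means of three experiments.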

Data set [8] in a line: AUC in mouse at 5 mg/kg, po. Details: dose 5 mg/kg, route oral. The following applies: plasma. Type of data set: ADME, organism-based.
Data set [9] can be described thus: Mean residence time in mouse at 5 mg/kg, po. The data set is classed as ADME, organism-based. Details: dose 5 mg/kg, route oral. The note with it: in vivo.
Data set [10] in a line: Tmax in mouse at 5 mg/kg, po. Type of data set: ADME, organism-based. Details: dose 5 mg/kg, route oral. The note with it: in vivo.
Data set [11] can be described thus: Metabolic stability in rat liver microsomes assessed as compound remaining after 30 mins. Type of data set: ADME, Microsome. The note with it: read-out: Stability. The essentials: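 Incubated with rat liver microsomes; percent parent remaining at 30 min.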
For orientation: Liver microsomes are a subcellular fraction often used to study metabolism.

Data set [12] in a line: Cmax in mouse at 5 mg/kg, po. Type of data set: ADME, organism-based. Details: dose 5 mg/kg, route oral. The following applies: in vivo.

One may read the AUC as the area under the concentration-time curve, a measure of exposure. A higher AUC goes with high exposure. As a reminder, the MRT is a mean duration of stay, worked out from the concentration-time curve. As usually defined, the pIC50 is −log10 of the IC50, conventionally taken in molar units. For `CC(C)[C@H](C(=O)Nc1ncc(Cl)s1)c1ccc(Cl)cc1`, the Vd in data set [1] came to 8.3 L/kg. This molecule showed an AUC in the data set on Rattus norvegicus [2] of 0.249 µg·h/mL. This molecule also yielded an MRT in data set [3] of 4.2 h. Further, the Efficacy in data set [4] turned out to be 100%. Moreover, in data set [5], the pIC50 was 6.15. In the data set with Rattus norvegicus [6], this molecule gave a CL of 33 mL/min/kg.

`Cc1cnc(NC(=O)[C@H](c2ccc(Cl)cc2)C(C)C)s1`: the Activity in [7] amounted to 1.4 µM. For the same molecule, the inhibition result with 3T3-L1 was “Dose-dependent effect”. In addition, the Efficacy in [4] was determined as 99%. Further, in [5], the pIC50 is 6.10.

One may read the Tmax as the time at which the peak concentration occurs. In general, Cmax refers to the peak of the concentration-time curve. In the case of `CC(C)[C@H](C(=O)Nc1nccs1)c1ccc(Cl)cc1`, the AUC amounted to 10 µg·h/mL in data set [8] and 0.079 µg·h/mL in the data set on Rattus norvegicus [2]. The Vd in data set [1] was found to be 7 L/kg. In data set [7], the Activity is 1 µM. The inhibition entry in the data set with 3T3-L1 was “Dose-dependent effect”. The MRT in data set [3] amounted to 1.1 h; in [9] it was 1.8 h. Also, the Tmax in [10] came out at 1 h. Moreover, the Efficacy in data set [4] was 100%. Moreover, the pIC50 in data set [5] is 6.15. In the data set with Rattus norvegicus [6], this molecule had a CL of 107 mL/min/kg. Further, the remaining at 0.5 h in [11] came to 2%. In addition, in [12], the concentration peaked (Cmax) at 5 ng/mL.

In the case of `CC(C)(C)[C@H](C(=O)Nc1ncc(-c2ccccc2)s1)c1ccc(Cl)cc1`, the AUC in [8] came out at 18600 µg·h/mL; with Rattus norvegicus [2], 1.67 µg·h/mL. In addition, the Vd in data set [1] is 2.7 L/kg. Further, the MRT amounted to 9.1 h in data set [3] and 9.2 h in [9]. Moreover, the Tmax in data set [10] came out at 2 h. In addition, the Efficacy in data set [4] was 111%. Moreover, the pIC50 in data set [5] was 6.15. This molecule also displayed a CL with Rattus norvegicus [6] of 5.33 mL/min/kg. Also, in data set [12], the Cmax came out at 1870 ng/mL.

`CC(C)(C)[C@H](C(=O)Nc1ncc(Cl)s1)c1ccc(Cl)cc1`: the AUC in data set [8] turned out to be 4550 µg·h/mL; in the data set with Rattus norvegicus [2] it was 1.03 µg·h/mL. Also, the Vd in data set [1] is 4.4 L/kg. Moreover, the MRT in data set [3] came to 9 h; in data set [9] it was 7.6 h. For the same molecule, in data set [10], the Tmax is 2 h. In [4], the Efficacy was 97%. For the same molecule, the pIC50 in [5] was 6.00. The same molecule displayed a CL with Rattus norvegicus [6] of 8 mL/min/kg. The molecule also registered a Cmax in [12] of 569 ng/mL.

Regarding `CC(C)[C@H](C(=O)Nc1ccccn1)c1ccc(Cl)cc1`, the Efficacy in data set [4] was 92%. The pIC50 in data set [5] was 5.85.

`CO/C(=N\c1nccs1)[C@H](c1ccc(Cl)cc1)C(C)C`: the Efficacy in data set [4] was less than 30%. For the same molecule, the pIC50 in data set [5] is less than 4.00.

With `CC(C)[C@H](C(=O)Nc1ncc[nH]1)c1ccc(Cl)cc1`, in [4], the Efficacy was found to be 55%. The pIC50 in data set [5] is 4.70.

On to `CC(C)(C)[C@H](C(=O)Nc1ncc(C(F)(F)F)s1)c1ccc(Cl)cc1`, for which, in [4], the Efficacy is 95%. Further, the pIC50 in [5] is 5.82.

Take `CC(C)[C@H](C(=O)NC1=NCCS1)c1ccc(Cl)cc1`: in data set [4], the Efficacy amounted to 109%. Also, in [5], the pIC50 was 5.68.

In the case of `CC(C)C(C(=O)Nc1nnn[nH]1)c1ccc(Cl)cc1` (racemic), the Efficacy in [4] is less than 30%. In [5], the pIC50 is less than 4.00.

Regarding `CC(C)[C@H](C(=O)Nc1ccc(F)cn1)c1ccc(Cl)cc1`, in data set [4], the Efficacy was 93%. In addition, the pIC50 in [5] was 5.89.

For the molecule `Cc1nc(NC(=O)[C@H](c2ccc(Cl)cc2)C(C)C)sc1C`, in data set [4], the Efficacy was 97%. In addition, the pIC50 in data set [5] was 5.74.

Turning to `CSc1cnc(NC(=O)[C@H](c2ccc(Cl)cc2)C(C)(C)C)s1`, the Efficacy in data set [4] came out at 109%. The pIC50 in [5] was 6.30.

Turning to `CC(C)C(C(N)=O)c1ccc(Cl)cc1` (racemic), the Efficacy in [4] was less than 30%. The pIC50 in data set [5] is less than 4.00.

Turning to `CC(C)[C@H](C(=O)Nc1cccnn1)c1ccc(Cl)cc1`, in [4], the Efficacy worked out at 101%. For the same molecule, the pIC50 in [5] is 5.64.

Regarding `CC(C)(C)[C@H](C(=O)Nc1ncc(N2CCS(=O)(=O)CC2)s1)c1ccc(Cl)cc1`, the Efficacy in data set [4] came out at 118%. In addition, the pIC50 in [5] is 5.62.
